Published values of several laboratories.
Each line is one published result; the experiments were not run side by side.
FLT3: Receptor-type tyrosine-protein kinase FLT3 (FLT3, Homo sapiens, UniProt P36888)
FLT3 autoinhibited: Receptor-type tyrosine-protein kinase FLT3, autoinhibited (FLT3, Homo sapiens, UniProt P36888)
FLT3 D835V: Receptor-type tyrosine-protein kinase FLT3 (FLT3, Homo sapiens, UniProt P36888, D835V)
FLT3 N841I: Receptor-type tyrosine-protein kinase FLT3 (FLT3, Homo sapiens, UniProt P36888, N841I)
FLT3 R834Q: Receptor-type tyrosine-protein kinase FLT3 (FLT3, Homo sapiens, UniProt P36888, R834Q)
FLT3 ITD: Receptor-type tyrosine-protein kinase FLT3 (FLT3, Homo sapiens, UniProt P36888, ITD)
FLT3 D835Y: Receptor-type tyrosine-protein kinase FLT3 (FLT3, Homo sapiens, UniProt P36888, D835Y)
FLT3 K663Q: Receptor-type tyrosine-protein kinase FLT3 (FLT3, Homo sapiens, UniProt P36888, K663Q)

O=C(NCCCN1CCOCC1)c1ccc(Nc2ncc(Cl)c(-c3ccc(Cl)s3)n2)cc1
remaining binding (FLT3; binding; competition with immobilised ligand; 1 µM): 7.7%

Nc1ncc2c(n1)-c1c([nH]c3ccc(C#CC4CC4)cc13)CCCC2
remaining binding (FLT3 autoinhibited; binding; competition with immobilised ligand; 1 µM): 82%

CO[C@H]1CC[C@H](CNc2ccc(S(=O)(=O)NC(=O)c3ccc(N4CCN(CC5=C(c6ccc(Cl)cc6)CC(C)(C)CC5)CC4)cc3Oc3cnc4[nH]ccc4c3)cc2[N+](=O)[O-])CC1
remaining binding (FLT3 D835V; cell-free assay; competition with immobilised ligand; 1 µM): 100%

N[C@@H]1CCN(c2nccc(-c3cnn4ncccc34)n2)C1
remaining binding (FLT3 N841I; binding; 1 µM): 79%

CN1CCN(c2ccc(Nc3nccc(-c4ccccc4)n3)cc2C(F)(F)F)CC1
remaining binding (FLT3 R834Q; binding; 10 µM): 15%

O=C(c1ccc(Nc2ncc(Cl)c(-c3ccc(Cl)s3)n2)cc1)N1CCC(N2CCCC2)CC1
remaining binding (FLT3 ITD; binding; competition with immobilised ligand; 1 µM): 0.35%

C[C@@H](c1ccc(-n2cnc3c(N)ncnc32)cc1)N1CCc2nn(C)c(Cc3ccccc3)c2C1=O
remaining binding (FLT3 D835Y; binding; competition with immobilised ligand; 0.1 µM): 100%

O=C(NCCCN1CCOCC1)c1ccc(Nc2nccc(-c3cc4ccccc4s3)n2)cc1
remaining binding (FLT3 D835Y; binding; competition with immobilised ligand; 1 µM): 18%

CN(C)c1nccc(-c2cnn3ncccc23)n1
remaining binding (Receptor-type tyrosine-protein kinase FLT3 (FLT3, Homo sapiens, UniProt P36888, D835H); binding; 1 µM): 100%

O=C(c1ccc(Nc2ncc(Cl)c(-c3cc4ccccc4s3)n2)cc1)N1CCC(N2CCCC2)CC1
remaining binding (FLT3 K663Q; binding; competition with immobilised ligand; 1 µM): 3.4%

CCCOc1ccc([C@@H]2[C@@H](C(=O)O)[C@H](c3ccc4c(c3)OCO4)CN2CC(=O)Nc2c(CC)cccc2CC)cc1
remaining binding (FLT3 N841I; cell-free assay; competition with immobilised ligand; 1 µM): 88%

C[C@@H]1CCN(c2nccc(-c3cnn4ncccc34)n2)C1
remaining binding (FLT3 D835Y; binding; 1 µM): 100%

O=C(NCC1CCOCC1)c1n[nH]cc1NC(=O)c1c(F)cccc1F
remaining binding (FLT3 R834Q; binding; competition with immobilised ligand; 1 µM): 77%

C[C@@H]1CN(c2cc(-c3n[nH]c4ccc(OC5(C)CC5)cc34)ncn2)C[C@H](C)O1
remaining binding (FLT3 K663Q; cell-free assay; competition with immobilised ligand; 0.1 µM): 100%

Cc1cnn2ncc(-c3ccnc(N(C)C)n3)c2c1
remaining binding (FLT3 N841I; binding; 1 µM): 100%

O=C1CCc2cc(Nc3cc(OC4CCOCC4)c([N+](=O)[O-])cc3Cl)ccc2N1
remaining binding (Receptor-type tyrosine-protein kinase FLT3 (FLT3, Homo sapiens, UniProt P36888, D835V/ITD); cell-free assay; competition with immobilised ligand; 1 µM): 78%

COc1cnc(Nc2cccc(S(N)(=O)=O)c2)nc1N1CCN(c2ccccc2)CC1
remaining binding (FLT3 R834Q; binding; competition with immobilised ligand; 1 µM): 54%

CC1CCCN1c1nccc(-c2cnn3ncccc23)n1 (stereo not shown)
remaining binding (FLT3 autoinhibited; binding; 1 µM): 100%

CCN1CCN(Cc2ccc(C(=O)Nc3ccc(C)c(Oc4ccc5c(c4)CC(=O)N5)c3)cc2C(F)(F)F)CC1
remaining binding (FLT3; binding; competition with immobilised ligand; 1 µM): 41%

O=C1NC(c2ccccn2)Sc2ccccc21 (stereo not shown)
remaining binding (FLT3 D835Y; cell-free assay; competition with immobilised ligand; 1 µM): 86%

O=C(c1ccc(Nc2nccc(-c3cc4ccccc4s3)n2)cc1)N1CCC(N2CCCC2)CC1
remaining binding (FLT3; binding; competition with immobilised ligand; 1 µM): 44%

CNCc1ccccc1-c1csc([C@H](C)Nc2nc(C)nc3cc(OC)c(OC)cc23)c1
remaining binding (FLT3 ITD; cell-free assay; competition with immobilised ligand; 1 µM): 99%

c1cncc(-c2cccc(Nc3nccc(NC4CCCCC4)n3)c2)c1
remaining binding (FLT3 D835V; binding; competition with immobilised ligand; 10 µM): 0%

CN(C)c1nccc(-c2cnc3ncccn23)n1
remaining binding (FLT3; binding; 1 µM): 100%

CC1=C(C#N)C(c2ccc3c(c2)c(NC(=O)c2ccccc2C)nn3C)C(C#N)=C(C)N1
remaining binding (FLT3 K663Q; cell-free assay; competition with immobilised ligand; 1 µM): 100%

C=CC(=O)N1CCC(C(=O)NCC(=O)N2CCN(c3nc(-c4cnc(N)nc4C(F)F)nc(N4CCOCC4)n3)CC2)CC1
remaining binding (FLT3; binding; competition with immobilised ligand; 1 µM): 91%

CN(C)c1ncc(F)c(-c2cnn3ncccc23)n1
remaining binding (FLT3 N841I; binding; 1 µM): 75%

CNC(=O)[C@@H]1CC[C@@H](n2c(-c3ccc4cnccc4c3)nc3ccc(C(=O)NCc4cccc(C(N)=O)c4)cc32)C1
remaining binding (FLT3 D835V; binding; competition with immobilised ligand; 1 µM): 94%

COc1ccnn2ncc(-c3ccnc(N(C)C)n3)c12
remaining binding (FLT3 autoinhibited; binding; 1 µM): 78%

O=C(Nc1c[nH]nc1C(=O)NC1CCNCC1)c1cc(F)cc(F)c1
remaining binding (FLT3 R834Q; binding; competition with immobilised ligand; 1 µM): 94%

COc1cnc(Nc2cccc(S(N)(=O)=O)c2)nc1N1CCN(c2ccccc2)C(=O)C1
remaining binding (FLT3 R834Q; binding; competition with immobilised ligand; 1 µM): 77%

COc1ncc2cc3ccccc3nc2c1C#N
remaining binding (FLT3 K663Q; cell-free assay; competition with immobilised ligand; 5 µM): 97%

Cc1cnc(Nc2ccc(C(=O)N3CCC(N4CCCC4)CC3)cc2)nc1-c1cc2ccccc2s1
remaining binding (FLT3 D835Y; binding; competition with immobilised ligand; 1 µM): 3.6%

Cc1cc(-n2nc(Cc3cc(F)cc(C(F)(F)F)c3)nc2C)ccc1C(N)=O
remaining binding (FLT3; cell-free assay; competition with immobilised ligand; 1 µM): 100%
